ChEMBL document CHEMBL1127808, “Structure-distribution relationships for metal-labeled myocardial imaging agents: comparison of a series of cationic gallium (III) complexes with hexadentate bis(salicylaldimine) ligands” (J Med Chem, 1994)

Experiments:
Type in all cases: functional
[1] = Ratio of retention of tracer Gallium in Heart to Liver was determined after intravenous administration to rats after 120 min
Summary of the method: (§1)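 Heart-to-liver and heart-to-blood ratios were calculated from percent injected dose per gram of tissue. No-carrier-added 67Ga complex (1–3 μCi, 0.1–0.2 mL) in 5% ethanol/saline with 5–10% propylene glycol, radiochemical purity >98%, was given as a femoral vein bolus to male Sprague-Dawley rats under ether anesthesia. Rats were decapitated at 1, 15 or 120 min and tissues gamma counted. Mean ± SD, n = 3–4.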

Rattus norvegicus [2] = assay: Retention of tracer Gallium in liver of rats after intravenous administration and Gallium-67 Bis(salicylaldimine) after 120 min
Summary of the method: (§2)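 Male Sprague-Dawley rats under ether anesthesia received a femoral vein bolus of no-carrier-added 67Ga complex (1–3 μCi, 0.1–0.2 mL; 5% ethanol in 0.16 M NaCl with 5–10% propylene glycol, filtered 0.2 μm). Injected dose was found by weighing the syringe. Rats were decapitated at 1 or 120 min. Organs were blotted, weighed and gamma counted against an injectate standard, giving percent injected dose per organ. Blood was taken as 7% of body mass. Mean ± SD, n = 3–4.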

Rattus norvegicus [3] = assay: Retention of tracer Gallium in heart of rats after intravenous administration and Gallium-67 Bis(salicylaldimine) after 1 min; summary of the method: as §2
[4] = Ratio of retention of tracer Gallium in Heart to blood was determined after intravenous administration to rats after 120 min; summary of the method: as §1
Rattus norvegicus [5] = assay: Retention of tracer Gallium in heart of rats after intravenous administration and Gallium-67 Bis(salicylaldimine) after 120 min; summary of the method: as §2
Rattus norvegicus [6] = assay: Retention of tracer Gallium in lung of rats after intravenous administration and Gallium-67 Bis(salicylaldimine) after 1 min; summary of the method: as §2
Rattus norvegicus [7] = assay: Retention of tracer Gallium in blood of rats after intravenous administration and Gallium-67 Bis(salicylaldimine) after 120 min; summary of the method: as §2
Rattus norvegicus [8] = assay: Retention of tracer Gallium in lung of rats after intravenous administration and Gallium-67 Bis(salicylaldimine) after 120 min; summary of the method: as §2
Rattus norvegicus [9] = assay: Retention of tracer Gallium in liver of rats after intravenous administration and Gallium-67 Bis(salicylaldimine) after 1 min; summary of the method: as §2
Rattus norvegicus [10] = assay: Retention of tracer Gallium in kidney of rats after intravenous administration and Gallium-67 Bis(salicylaldimine) after 120 min; summary of the method: as §2
[11] = Ratio of retention of tracer Gallium in Heart to Liver was determined after intravenous administration to rats after 1 min; summary of the method: as §1
Rattus norvegicus [12] = assay: Retention of tracer Gallium in blood of rats after intravenous administration and Gallium-67 Bis(salicylaldimine) after 1 min; summary of the method: as §2
[13] = Ratio of retention of tracer Gallium in Heart to blood was determined after intravenous administration to rats after 1 min; summary of the method: as §1
Rattus norvegicus [14] = assay: Retention of tracer Gallium in kidney of rats after intravenous administration and Gallium-67 Bis(salicylaldimine) after 1 min; summary of the method: as §2
Rattus norvegicus [15] = assay: Retention of tracer Gallium in kidney of rats after intravenous administration and Gallium-67 Bis(salicylaldimine) after 1 min was determined; summary of the method: as §2
Rattus norvegicus [16] = assay: Retention of tracer Gallium in kidney of rats after intravenous administration and Gallium-67 Bis(salicylaldimine) after 120 min was determined; summary of the method: as §2
[17] = Ratio of retention of tracer Gallium in Heart to Liver was determined after intravenous administration to rats after 15 min; summary of the method: as §1
[18] = Ratio of retention of tracer Gallium in Heart to blood was determined after intravenous administration to rats after 15 min; summary of the method: as §1

Structure (SMILES)	Ratio [1]	Injected dose (Rattus norvegicus [2]) [%]	Injected dose (Rattus norvegicus [3]) [%]	Ratio [4]	Injected dose (Rattus norvegicus [5]) [%]	Injected dose (Rattus norvegicus [6]) [%]	Injected dose (Rattus norvegicus [7]) [%]	Injected dose (Rattus norvegicus [8]) [%]	Injected dose (Rattus norvegicus [9]) [%]	Injected dose (Rattus norvegicus [10]) [%]	Ratio [11]	Injected dose (Rattus norvegicus [12]) [%]	Ratio [13]	Injected dose (Rattus norvegicus [14]) [%]	Injected dose (Rattus norvegicus [15]) [%]	Injected dose (Rattus norvegicus [16]) [%]	Ratio [17]	Ratio [18]
COc1cc(C)c(/C=N/CCCNCCNCCC/N=C/c2c(C)cc(OC)cc2O)c(O)c1	3.6	3.4	1.08	45.1	1.03	0.88	0.43	0.55	28.8	1.94	0.45	5.94	3.4	5.39	–	–	–	–
COc1cc(O)c(/C=N/CCCNCCNCCC/N=C/c2cc(C)c(OC)cc2O)cc1C	1.92	5.3	0.88	30	0.89	0.79	0.61	0.42	39.5	–	0.14	7.79	2.1	–	5.14	2.74	–	–
COc1cc(O)c(/C=N\CC(C)(C)CNCCNCC(C)(C)C/N=C/c2c(O)cc(OC)cc2OC)c(OC)c1	3.24	3.9	1.03	44.5	1.01	1.63	0.45	0.64	50.6	5.4	0.23	18.8	1.1	8.33	–	–	0.32	9.6
CCN(CC)c1ccc(/C=N\CC(C)(C)CNCCNCC(C)(C)C/N=C/c2ccc(N(CC)CC)cc2O)c(O)c1	0.5	11.1	0.66	8.1	0.4	5.3	1.06	1.31	47	5.17	0.17	30.6	0.45	4.25	–	–	0.13	1.9
CCN(CC)c1ccc(/C=N/CCCNCCNCCC/N=C/c2ccc(N(CC)CC)cc2O)c(O)c1	0.86	9.7	0.69	9.2	0.65	1.26	1.27	0.67	38.1	4.67	0.24	11.1	1.22	6.33	–	–	0.28	4.5
Oc1ccccc1/C=N/CCCNCCNCCC/N=C/c1ccccc1O	0.9	5.3	0.45	12.2	0.41	1	0.64	0.28	26.7	1.4	0.2	4.21	2.15	9.84	–	–	0.51	8.3
COc1ccc(/C=N/CCCNCCNCCC/N=C/c2ccc(OC)cc2O)c(O)c1	1.6	5.1	0.67	30.6	0.65	1.05	0.42	0.38	25.2	1.69	0.32	4.44	2.99	8.42	–	–	0.62	17.6
CC(C)c1ccc(O)c(/C=N/CCCNCCNCCC/N=C/c2cc(C(C)C)ccc2O)c1	0.75	8.5	0.67	8.6	0.55	1.06	1.21	0.36	49.2	3.95	0.16	23.4	0.54	6.02	–	–	–	–
CCOc1cc(C)c(/C=N/CCCNCCNCCC/N=C/c2c(C)cc(OCC)cc2O)c(O)c1	2.7	3	0.91	40.5	0.87	0.8	0.42	0.49	29.5	2.42	0.29	7.73	2.2	5.24	–	–	0.73	20.9
COc1cc(O)c(/C=N/CCCNCCNCCC/N=C/c2c(O)cc(OC)cc2OC)c(OC)c1	4.1	3.1	1.04	45.6	0.86	0.92	0.33	0.52	43	2.17	0.32	8.49	2.3	5.26	–	–	0.56	18.1
COc1ccc(O)c(/C=N/CCCNCCNCCC/N=C/c2cc(OC)ccc2O)c1	0.42	6.8	0.34	4.3	0.23	0.79	1.11	0.18	26.5	1.19	0.15	7.55	0.89	7.64	–	–	0.19	2.6
